According to ChEMBL document CHEMBL1129448, “Neurosteroid analogues. 4. The effect of methyl substitution at the C-5 and C-10 positions of neurosteroids on electrophysiological activity at GABAA receptors” (1996):

Key:
Rattus norvegicus [1] = species on record: Rattus norvegicus; experiment: Compound was evaluated at 10 uM for its ability to initiate (gate) a current in the absence of GABA in cultured postnatal rat hippocampal neurons; format: functional; parameters: unit not given here
Summary of the method: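 Whole-cell voltage clamp of cultured postnatal rat hippocampal neurons at -60 mV. Compound at 10 µM was applied without GABA by pressure ejection (500 ms, 10-20 psi) from a pipet within 5 µm. CsCl-based pipet solution, pH 7.3. DMSO final <0.2%. Peak directly gated current is expressed relative to the same cell's response to 2 µM GABA alone. Mean ± SEM, N cells.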

Rattus norvegicus [2] = species on record: Rattus norvegicus; experiment: Compound was evaluated at 10 uM GABA-mediated current in cultured postnatal rat hippocampal neurons; format: functional
Summary of the method: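 Whole-cell voltage clamp of cultured postnatal rat hippocampal neurons held at -60 mV. Compound at 10 µM was co-applied with 2 µM GABA by pressure ejection (500 ms jet, 10-20 psi) from a pipet within 5 µm of the cell. Pipet solution was CsCl-based, pH 7.3. DMSO final <0.2%. Current is given as % of 2 µM GABA alone (100% = no change). Mean ± SEM, N cells.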

| Compound | Gated current (Rattus norvegicus [1]) | Potentation (Rattus norvegicus [2]) |
| --- | --- | --- |
| CC(=O)[C@H]1CC[C@H]2[C@@H]3CC[C@@H]4C[C@H](O)CC[C@@H]4[C@H]3CC[C@]12C | 110 | 754 |
| CC(=O)[C@H]1CC[C@H]2[C@@H]3CCC4(C)C[C@H](O)CC[C@@H]4[C@H]3CC[C@]12C (stereo partly drawn) | 0 | 110 |
| C[C@]12CC[C@@H]3[C@H](CC[C@]4(C)[C@@H](C#N)CC[C@@H]34)[C@H]1CC[C@@H](O)C2 | 28 | 452 |
| CC(=O)[C@H]1CC[C@H]2[C@@H]3CC[C@]4(C)C[C@H](O)CC[C@]4(C)[C@H]3CC[C@]12C | 24 | 498 |
| C[C@]12CC[C@H]3[C@@H](CC[C@@H]4C[C@H](O)CC[C@@H]43)[C@@H]1CC[C@@H]2C#N | 41 | 1823 |
| CC(=O)[C@H]1CC[C@H]2[C@@H]3CCC4C[C@H](O)CC[C@@H]4[C@H]3CC[C@]12C (stereo partly drawn) | 46 | 926 |
| CC(=O)[C@H]1CC[C@H]2[C@@H]3CC[C@]4(C)C[C@H](O)CC[C@@H]4[C@H]3CC[C@]12C | 12 | 652 |
| CC(=O)[C@H]1CC[C@H]2[C@@H]3CCC4(C)C[C@H](O)CC[C@]4(C)[C@H]3CC[C@]12C (stereo partly drawn) | 3 | 294 |
| CC(=O)[C@H]1CC[C@H]2[C@@H]3CC[C@H]4C[C@H](O)CC[C@]4(C)[C@H]3CC[C@]12C [BREXANOLONE] | 26 | 1111 |
| C[C@]12CC[C@@H](O)C[C@@H]1CC[C@@H]1[C@@H]2CC[C@]2(C)[C@@H](C#N)CC[C@@H]12 | 32 | 1829 |
| CC(=O)[C@H]1CC[C@H]2[C@@H]3CC[C@@H]4C[C@H](O)CC[C@]4(C)[C@H]3CC[C@]12C [ELTANOLONE] | 49 | 1023 |
| C[C@]12CC[C@H]3[C@@H](CCC4C[C@H](O)CC[C@@H]43)[C@@H]1CC[C@@H]2C#N (stereo partly drawn) | 42 | 1721 |
| CC12CC[C@@H]3[C@H](CC[C@]4(C)[C@@H](C#N)CC[C@@H]34)[C@H]1CC[C@@H](O)C2 (stereo partly drawn) | 0 | 92 |
| C[C@]12CC[C@@H](O)C[C@H]1CC[C@@H]1[C@@H]2CC[C@]2(C)[C@@H](C#N)CC[C@@H]12 | 68 | 1297 |
